The record followed here is ChEMBL document CHEMBL3352369, “Design, synthesis and biological evaluation of novel 1-hydroxyl-3-aminoalkoxy xanthone derivatives as potent anticancer agents” (Eur J Med Chem, 2014).

Activity calls are given as the source filed them. No cut-off for these calls is given here.

What all share (format): functional, cell-based
The nature of test [1]: Antiproliferative activity against human Bel7402 cells assessed as inhibition of cell viability after 48 hrs by MTT assay. The settings on record: Bel-7402, 48 h. A digest of the protocol:
(§1)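 A549, BEL-7402 and CNE lines from SIBS (Shanghai), grown as monolayer in RPMI 1640 with 10% FBS. 5000 cells/well in 96-well plates, graded concentrations for 48 h. MTT incubation 4 h at 37 C, DMSO solubilisation, A490 read. IC50 derived from survival relative to untreated control; 5-fluorouracil reference.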

Test [2] has as its system MGC-803. As to the kind of experiment: Antiproliferative activity against human MGC803 cells assessed as inhibition of cell viability after 48 hrs by MTT assay. As to conditions: MGC-803, 48 h. A digest of the protocol: (§2)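 MGC-803 cells from SIBS (Shanghai), monolayer in RPMI 1640 with 10% FBS. 5000 cells/well in 96-well plates, exposed to compound for 24, 48 or 72 h. MTT added for a further 4 h at 37 C, formazan dissolved in DMSO, absorbance read at 490 nm. Survival rate = sample/control absorbance × 100%. n = 5, three independent experiments, two-tailed t-test.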

In the next test the test system is A549. The experiment in a line: Antiproliferative activity against human A549 cells assessed as inhibition of cell viability after 48 hrs by MTT assay. As to conditions: A549, 48 h. Summed up: as §1
A further test relates to CNE. As to the kind of experiment: Antiproliferative activity against human CNE cells assessed as inhibition of cell viability after 48 hrs by MTT assay. A digest of the protocol: as §1
The test system of test [3] is MGC-803. As to the kind of experiment: Anticancer activity against human MGC803 cells assessed as inhibition of cell viability after 24 to 72 hrs by MTT assay. A digest of the protocol: as §2
Test [4] deals with MGC-803. The experiment in a line: Anticancer activity against human MGC803 cells assessed as colony formation at > 1 uM after 24 hrs. A digest of the protocol: (§3)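 Clonogenic assay: MGC-803 seeded at 200 cells/well in 6-well plates and treated for 24 h. Then kept 10 d at 37 C in humidified CO2. Colonies of >50 cells counted; survival expressed as percent of untreated control (100%). n = 3, three independent experiments.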

The test system of test [5] is MGC-803. As to the kind of experiment: Induction of apoptosis in human MGC803 cells assessed as koss of Ca2+ homeostasis after 24 hrs by fluorescence microscopy.
Test [6] deals with MGC-803. As to the kind of experiment: Anticancer activity against human MGC803 cells assessed as inhibition of cell viability at 0.01 to 100 uM by MTT assay. The settings on record: TDE = time-dependent effect. Summed up:
as §2

Test [7] relates to MGC-803. The experiment in a line: Antiproliferative activity against human MGC803 cells assessed as inhibition of cell viability after 24 hrs by MTT assay. As to conditions: MGC-803, 24 h. Summed up:
as §2

Test [8] has as its system MGC-803. The experiment in a line: Anticancer activity against human MGC803 cells assessed as colony formation after 24 hrs. Summed up: as §3
Test [9] concerns MGC-803. The experiment in a line: Anticancer activity against human MGC803 cells assessed as cell shrinkage and deformation at 100 uM after 72 hrs by inverted phase contrast microscopy assay.
Test [10] concerns MGC-803. The experiment in a line: Induction of apoptosis in human MGC803 cells assessed as nuclear condensation after 24 hrs.
Test [11] concerns MGC-803. As to the kind of experiment: Antiproliferative activity against human MGC803 cells assessed as inhibition of cell viability after 72 hrs by MTT assay. As to conditions: MGC-803, 72 h. A digest of the protocol:
as §2

Test [12] concerns MGC-803. The experiment in a line: Induction of apoptosis in human MGC803 cells assessed as change in mitochondrial membrane potential by Rhodamine 123 assay. Summed up: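 Mitochondrial membrane potential measured with the cationic dye rhodamine 123 in treated MGC-803 cells at 10, 50 and 100 μM. Cellular fluorescence intensity normalised to baseline values of untreated control as a semiquantitative index.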

Consider `CN(C)CCCCOc1cc(O)c2c(=O)c3ccccc3oc2c1`, for which the IC50 in test [1] came out at 20.3 µM; in the test on MGC-803 [2], 5.99 µM; in the test with A549 it was 8.83 µM; with CNE it was 3.81 µM.

For the compound `O=c1c2ccccc2oc2cc(OCCCCCN3CCCC3)cc(O)c12`, the IC50 in test [1] turned out to be 18.2 µM; with MGC-803 [2], 3.81 µM; with A549, 5.99 µM; in the test on CNE, 12.1 µM.

With `C[N+]1(CCCCCCOc2cc(O)c3c(=O)c4ccccc4oc3c2)CCCC1`, the IC50 in test [1] was 23.9 µM; in the test on MGC-803 [2] it was 14.8 µM; with A549, 9.95 µM; in the test with CNE it was 4.82 µM.

Consider `C[N+]1(CCOc2cc(O)c3c(=O)c4ccccc4oc3c2)CCCC1`, for which the IC50 in test [1] was > 100 µM; in the test on MGC-803 [2], 83.3 µM; with A549, > 100 µM; in the test on CNE, 65.9 µM.

Regarding `C[N+]1(CCCCOc2cc(O)c3c(=O)c4ccccc4oc3c2)CCCC1`, the IC50 in [1] is > 100 µM; in the test with MGC-803 [2], 8.04 µM; with A549, 19.5 µM; with CNE it was > 100 µM.

Turning to `O=c1[nH]cc(F)c(=O)[nH]1` [FLUOROURACIL], the IC50 amounted to 19.8 µM in [1], 7.76 µM in the test with MGC-803 [2], 7.62 µM in the test on A549 and 15.1 µM in the test on CNE.

In the case of `O=c1c2ccccc2oc2cc(OCCBr)cc(O)c12`, the IC50 in [1] is > 100 µM; with MGC-803 [2], 21.5 µM; with A549, > 100 µM; in the test with CNE, > 100 µM.

For `C[N+]1(CCCCCOc2cc(O)c3c(=O)c4ccccc4oc3c2)CCCC1`, the IC50 was > 100 µM in test [1], 12.7 µM in the test with MGC-803 [2], 10.7 µM with A549 and 3.88 µM in the test on CNE.

`O=c1c2ccccc2oc2cc(OCCCBr)cc(O)c12`: the half-inhibitory concentration (IC50) in test [1] was > 100 µM; with MGC-803 [2], 28.9 µM; in the test with A549 it was > 100 µM; with CNE, > 100 µM.

In the case of `C[N+]1(CCCCOc2cc(O)c3c(=O)c4ccccc4oc3c2)CCCCC1`, the IC50 is > 100 µM in test [1], 5.13 µM with MGC-803 [2], 19.2 µM in the test with A549 and 26.5 µM with CNE.

In the case of `CC[N+](C)(CC)CCCCOc1cc(O)c2c(=O)c3ccccc3oc2c1`, the IC50 in [1] was > 100 µM; in the test with MGC-803 [2], 4.61 µM; in the test with A549, 13 µM; in the test with CNE, > 100 µM.

For the compound `C[N+]1(CCCCOc2cc(O)c3c(=O)c4ccccc4oc3c2)CCOCC1`, the IC50 is > 100 µM in test [1], 17.6 µM in the test with MGC-803 [2], > 100 µM in the test with A549 and 92.9 µM with CNE.

In the case of `CCN(CC)CCCCOc1cc(O)c2c(=O)c3ccccc3oc2c1`, the inhibition entry with MGC-803 [3] was “Dose-dependent effect”; in the test with MGC-803 [6], “tde”; with MGC-803 [8] it was “Dose-dependent effect”; in the test with MGC-803 [10] it was “Dose-dependent effect”. Besides, the IC50 in test [1] was determined as 20.1 µM; with MGC-803 [2], 3.57 µM; with A549, 7.57 µM; in the test with MGC-803 [7], 11.9 µM; in the test with CNE it was 3.63 µM; with MGC-803 [11], 1.82 µM. For the same compound, the inhibition entry with MGC-803 [4] and in the test on MGC-803 [9] was “Active” throughout. The Activity entry with MGC-803 [5] and with MGC-803 [12] was “Dose-dependent effect” each time.

Consider `O=c1c2ccccc2oc2cc(OCCCN3CCCC3)cc(O)c12`, for which the IC50 stood at 13 µM in test [1], 6.66 µM with MGC-803 [2], 11.6 µM in the test with A549 and 6.25 µM in the test on CNE.

`O=c1c2ccccc2oc2cc(OCCCCN3CCCCC3)cc(O)c12`: the IC50 stood at 54.4 µM in [1], 28.2 µM with MGC-803 [2], 88.4 µM with A549 and 16.2 µM with CNE.

Regarding `O=c1c2ccccc2oc2cc(OCCCCCBr)cc(O)c12`, the IC50 is 77.2 µM in test [1], 24.4 µM in the test with MGC-803 [2], > 100 µM in the test on A549 and > 100 µM with CNE.

For the compound `O=c1c2ccccc2oc2cc(OCCCCCCN3CCCC3)cc(O)c12`, the IC50 in test [1] was 17.9 µM; in the test with MGC-803 [2] it was 5.32 µM; in the test on A549 it was 8.94 µM; in the test with CNE it was 1.24 µM.

On to `O=c1c2ccccc2oc2cc(OCCCCCCBr)cc(O)c12`, for which the IC50 (in [1]; in the test on MGC-803 [2]; in the test on A549; with CNE) was > 100 µM throughout.

With `O=c1c2ccccc2oc2cc(OCCCCN3CCOCC3)cc(O)c12`, the IC50 (in test [1]; with MGC-803 [2]; in the test on A549; in the test on CNE) was > 100 µM throughout.

With `O=c1c2ccccc2oc2cc(OCCCCBr)cc(O)c12`, the IC50 was 67.9 µM in [1], 22.7 µM with MGC-803 [2], > 100 µM in the test with A549 and 85.6 µM with CNE.

`C[N+]1(CCCOc2cc(O)c3c(=O)c4ccccc4oc3c2)CCCC1`: the IC50 in [1] is > 100 µM; in the test with MGC-803 [2], 9.66 µM; in the test with A549 it was > 100 µM; in the test with CNE it was > 100 µM.

Regarding `O=c1c2ccccc2oc2cc(OCCCCN3CCCC3)cc(O)c12`, the IC50 in test [1] came out at 20.8 µM; in the test with MGC-803 [2] it was 4.5 µM; with A549, 18.5 µM; in the test with CNE, 5.97 µM.

In the case of `O=c1c2ccccc2oc2cc(OCCN3CCCC3)cc(O)c12`, the IC50 in test [1] amounted to 14.6 µM; with MGC-803 [2] it was 5.63 µM; in the test on A549, 12.8 µM; with CNE, 11.3 µM.

For the compound `C[N+](C)(C)CCCCOc1cc(O)c2c(=O)c3ccccc3oc2c1`, the IC50 in test [1] was > 100 µM; in the test on MGC-803 [2], 38.1 µM; with A549 it was 83.9 µM; with CNE it was 38.5 µM.
